Results: ChEMBL document CHEMBL1138217, “Rapid discovery and structure-activity profiling of novel inhibitors of human immunodeficiency virus type 1 protease enabled by the copper(I)-catalyzed synthesis of 1,2,3-triazoles and their further functionalization” (J Med Chem, 2006)
pIC50, pKi: −log10 of the molar value.

Legend:
[1] = molecular target: Human immunodeficiency virus type 1 protease (Human immunodeficiency virus 1, UniProt Q72874); test: Inhibition of HIV1 protease
Summary of the method: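 HIV-1 protease (SF-2-WTQ7K-Pr construct for the isolated inhibitors) at 20 µg/mL with 50 µM fluorogenic substrate Abz-Thr-Ile-Nle/Phe-(p-NO2)Gln-Arg-NH2, in 0.1 M MES, 0.2 M NaCl, pH 5.25, 5% (v/v) glycerol. Crude mixtures were screened at 5 µM as percent inhibition.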

[2] = molecular target: Human immunodeficiency virus type 1 protease (Human immunodeficiency virus 1) (UniProt Q72874); test: Inhibition of HIV1 protease at 5 uM
Summary of the method: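 Crude click-reaction DMSO mixtures (azide-alkyne, CuSO4 with copper turning, 1:1 tBuOH/H2O, 50 °C, 5 days) diluted to 5 µM in 0.1 M MES, 0.2 M NaCl, pH 5.25, 5% glycerol; HIV-1 protease 20 µg/mL plus fluorogenic substrate 50 µM added; fluorescence read directly in microplate; percent inhibition; TL-3 100 nM positive control.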

Row | Structure (SMILES) | pKi [1] | inhibition [2] [%] | pIC50 [1]
1 | Cc1ccc(Cl)cc1N1CCN(Cc2cn([C@@H](Cc3ccccc3)[C@H](Cc3ccccc3)NC(=O)OC3CCCC3)nn2)CC1 | 7.64 | 94 | –
2 | Cc1ccc(Cl)cc1N1CCN(Cc2cn([C@@H](Cc3ccccc3)[C@H](Cc3ccccc3)NC(=O)CC3CCCC3)nn2)CC1 | < 5.60 | 28 | –
3 | Cc1ccc(Cl)cc1N1CCN(Cc2cn([C@@H](Cc3ccccc3)[C@H](Cc3ccccc3)NC(=O)O[C@@H]3CCOC3)nn2)CC1 | 7.08 | 71 | –
4 | Cc1ccc(C)c(N2CCN(Cc3cn([C@@H](Cc4ccccc4)[C@H](Cc4ccccc4)NC(=O)OC4CCCC4)nn3)CC2)c1 | 7.49 | 94 | < 4.60
5 | CC(C)C[C@H](NC(=O)OC1CCCC1)[C@H](Cc1ccccc1)n1cc(CN2CCN(c3cccc(C(F)(F)F)c3)CC2)nn1 | 7.07 | 50 | –
6 | CC[C@H](O)c1c(CN2CCN(c3cc(C)ccc3C)CC2)nnn1[C@@H](Cc1ccccc1)[C@H](Cc1ccccc1)NC(=O)OC1CCCC1 | 7.57 | – | –
7 | Cc1ccc(Cl)cc1N1CCN(Cc2nnn([C@@H](Cc3ccccc3)[C@H](Cc3ccccc3)NC(=O)OC3CCCC3)c2[C@@H](C)O)CC1 | 7.55 | – | –
8 | CC(C)(C)OC(=O)N[C@@H](Cc1ccccc1)[C@H](Cc1ccccc1)N=[N+]=[N-] | 4.51 | – | –
9 | O=C(N[C@@H](Cc1ccccc1)[C@H](Cc1ccccc1)n1cc(CN2CCN(c3cccc(C(F)(F)F)c3)CC2)nn1)OC1CCCC1 (stereo in doubt; (S,S)-7d) | 7.01 | – | –
